Measured values published in ChEMBL document CHEMBL2086331, “Novel triazolopyridylbenzamides as potent and selective p38α inhibitors” (Bioorg Med Chem Lett, 2012).

Tests used:
Blood = experiment: Inhibition of LPS-induced TNFalpha production in human whole blood; assay type: functional, tissue-based
[1] = AUC in Wistar rat at 10 mg/kg, po; assay type: ADME, organism-based; set-up: dose 10 mg/kg, route oral; settings: plasma
In short: (§1)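 Wistar rats, single dose either iv 1 mg/kg in 40% PEG + 0.4% HCl 1 N, or oral 10 mg/kg in 0.5% methylcellulose + 0.1% Tween 80; plasma PK parameters reported as mean values (n = 2).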

[2] = Cmax in Wistar rat at 10 mg/kg, po; assay type: ADME, organism-based; set-up: dose 10 mg/kg, route oral; settings: in vivo; in short: as §1
[3] = Oral bioavailability in beagle dog at 1 mg/kg; assay type: ADME, organism-based, Canis lupus familiaris; settings: in vivo
In short: (§2)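 Beagle dogs dosed 1 mg/kg iv or 1 mg/kg po; pharmacokinetic parameters reported as mean values of n = 2 animals.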

[4] = Volume of distribution at steady state in beagle dog at 1 mg/kg, iv; assay type: ADME, organism-based, Canis lupus familiaris; set-up: dose 1 mg/kg, route intravenous; settings: in vivo, read-out: Vdss; in short: as §2
[5] = Cmax in beagle dog at 1 mg/kg, po; assay type: ADME, organism-based, Canis lupus familiaris; set-up: dose 1 mg/kg, route oral; settings: in vivo; in short: as §2
[6] = Protein binding in rat plasma; assay type: ADME, cell-free; settings: read-out: PPB (converted)
[7] = Half life in Wistar rat at 1 mg/kg, iv; assay type: ADME, organism-based; set-up: dose 1 mg/kg, route intravenous; settings: in vivo; in short: as §1
Cytochrome P450 3A4 = Cytochrome P450 3A4 (Homo sapiens, UniProt P08684); experiment: Inhibition of CYP3A4 at < 25 uM; assay type: ADME
Chain of Cytochrome P450 3A4 (P08684 whole entry): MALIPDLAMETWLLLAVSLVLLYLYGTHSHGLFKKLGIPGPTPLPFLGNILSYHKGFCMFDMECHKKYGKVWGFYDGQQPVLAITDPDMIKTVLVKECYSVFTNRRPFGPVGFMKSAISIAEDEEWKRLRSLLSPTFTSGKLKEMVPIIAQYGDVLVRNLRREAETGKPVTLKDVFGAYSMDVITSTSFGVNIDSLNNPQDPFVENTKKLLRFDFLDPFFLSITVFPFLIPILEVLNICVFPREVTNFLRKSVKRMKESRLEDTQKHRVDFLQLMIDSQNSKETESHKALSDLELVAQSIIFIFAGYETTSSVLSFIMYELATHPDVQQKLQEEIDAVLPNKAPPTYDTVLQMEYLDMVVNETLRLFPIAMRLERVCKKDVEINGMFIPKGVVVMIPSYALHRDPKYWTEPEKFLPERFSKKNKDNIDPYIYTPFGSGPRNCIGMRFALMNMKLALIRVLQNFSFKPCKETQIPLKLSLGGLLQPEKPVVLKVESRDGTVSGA

CHO [8] = experiment: Cytotoxicity against CHO cells at 200 uM; assay type: cell-based, Cricetulus griseus; settings: chinese hamster
Cytochrome P450 1A2 = target: T1, Cytochrome P450 1A2 (Homo sapiens, UniProt P05177); experiment: Inhibition of CYP1A2 at < 25 uM; assay type: ADME
T1 sequence (P05177 whole entry): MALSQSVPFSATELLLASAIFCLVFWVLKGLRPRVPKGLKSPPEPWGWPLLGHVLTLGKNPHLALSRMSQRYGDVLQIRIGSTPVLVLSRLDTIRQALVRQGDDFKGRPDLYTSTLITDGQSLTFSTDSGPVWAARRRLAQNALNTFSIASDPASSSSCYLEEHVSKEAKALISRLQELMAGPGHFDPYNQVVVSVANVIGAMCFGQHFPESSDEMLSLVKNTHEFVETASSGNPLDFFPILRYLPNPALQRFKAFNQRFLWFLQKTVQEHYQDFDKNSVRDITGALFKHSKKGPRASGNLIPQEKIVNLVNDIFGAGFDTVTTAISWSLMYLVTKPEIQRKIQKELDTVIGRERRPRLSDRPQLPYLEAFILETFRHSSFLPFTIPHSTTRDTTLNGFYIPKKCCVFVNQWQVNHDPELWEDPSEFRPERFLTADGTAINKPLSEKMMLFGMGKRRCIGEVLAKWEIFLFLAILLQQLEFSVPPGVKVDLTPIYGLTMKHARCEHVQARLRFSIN

[9] = Half life in beagle dog at 1 mg/kg, iv; assay type: ADME, organism-based, Canis lupus familiaris; set-up: dose 1 mg/kg, route intravenous; settings: in vivo; in short: as §2
Rattus norvegicus [10] = experiment: Antiarthritic effect in rat adjuvant-induced arthritis model assessed as inhibition of right paw edema at 3 mg/kg, po dosed daily during last 10 days of test; assay type: functional; settings: 240 h
In short: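 Arthritis induced by complete Freund's adjuvant injected into left hind paw; oral compound daily over final 10 days of protocol; right (non-injected) paw volume monitored, result as % inhibition of oedema.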

Cytochrome P450 2C9 = Cytochrome P450 2C9 (Homo sapiens, UniProt P11712); experiment: Inhibition of CYP2C9 at < 25 uM; assay type: ADME
Chain of Cytochrome P450 2C9 (P11712 whole entry): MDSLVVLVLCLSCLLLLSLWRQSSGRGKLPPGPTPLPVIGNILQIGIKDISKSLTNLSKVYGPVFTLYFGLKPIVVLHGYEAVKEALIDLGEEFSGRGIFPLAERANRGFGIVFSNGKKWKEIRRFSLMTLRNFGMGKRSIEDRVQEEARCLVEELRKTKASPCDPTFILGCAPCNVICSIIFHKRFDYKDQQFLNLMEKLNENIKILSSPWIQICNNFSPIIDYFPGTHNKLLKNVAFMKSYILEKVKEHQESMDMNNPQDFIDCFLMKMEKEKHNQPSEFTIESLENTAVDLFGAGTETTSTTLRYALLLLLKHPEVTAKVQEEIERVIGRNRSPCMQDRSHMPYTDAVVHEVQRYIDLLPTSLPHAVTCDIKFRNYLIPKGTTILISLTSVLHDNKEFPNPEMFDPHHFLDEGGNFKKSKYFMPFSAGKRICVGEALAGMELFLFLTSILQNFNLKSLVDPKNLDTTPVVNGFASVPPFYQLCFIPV

[11] = AUC in beagle dog at 1 mg/kg, iv; assay type: ADME, organism-based, Canis lupus familiaris; set-up: dose 1 mg/kg, route intravenous; settings: plasma; in short: as §2
[12] = AUC in beagle dog at 1 mg/kg, po; assay type: ADME, organism-based, Canis lupus familiaris; set-up: dose 1 mg/kg, route oral; settings: plasma; in short: as §2
in vitro = settings: human, Caco-2
[13] = Stability in human hepatic microsomes assessed as compound turnover at 5 uM incubated for 30 mins in presence of NADPH; assay type: ADME; settings: liver microsomes, read-out: Drug degradation
In short: (§3)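 Rat or human hepatic microsomes (1 mg/mL) with NADPH, test compound 5 µM, 30 min at 37 °C; readout is % turnover of parent.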

[14] = Volume of distribution at steady state in Wistar rat at 1 mg/kg, iv; assay type: ADME, organism-based; set-up: dose 1 mg/kg, route intravenous; settings: in vivo, read-out: Vdss; in short: as §1
[15] = Protein binding in human plasma; assay type: ADME, cell-free; settings: read-out: PPB (converted)
[16] = target: T2, RAF proto-oncogene serine/threonine-protein kinase (Homo sapiens, UniProt P04049); experiment: Inhibition of c-Raf
T2 sequence (P04049 whole entry): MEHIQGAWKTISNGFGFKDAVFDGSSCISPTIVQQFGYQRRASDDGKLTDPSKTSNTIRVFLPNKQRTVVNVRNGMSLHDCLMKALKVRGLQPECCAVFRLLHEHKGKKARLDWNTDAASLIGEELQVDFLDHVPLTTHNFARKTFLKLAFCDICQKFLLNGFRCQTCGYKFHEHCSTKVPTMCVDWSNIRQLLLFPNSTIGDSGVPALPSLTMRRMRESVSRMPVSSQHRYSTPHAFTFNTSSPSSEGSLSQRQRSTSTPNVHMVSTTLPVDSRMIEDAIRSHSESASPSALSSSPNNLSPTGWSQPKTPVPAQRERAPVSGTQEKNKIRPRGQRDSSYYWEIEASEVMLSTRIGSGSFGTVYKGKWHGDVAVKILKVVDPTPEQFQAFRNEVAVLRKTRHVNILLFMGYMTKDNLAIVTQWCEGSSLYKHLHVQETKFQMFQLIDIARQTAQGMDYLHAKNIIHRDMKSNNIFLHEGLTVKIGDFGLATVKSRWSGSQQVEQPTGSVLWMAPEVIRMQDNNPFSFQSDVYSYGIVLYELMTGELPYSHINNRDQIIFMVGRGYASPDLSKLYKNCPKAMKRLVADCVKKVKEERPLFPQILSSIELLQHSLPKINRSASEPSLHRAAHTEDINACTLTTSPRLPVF

[17] = Clearance in beagle dog at 1 mg/kg, iv; assay type: ADME, organism-based, Canis lupus familiaris; set-up: dose 1 mg/kg, route intravenous; settings: in vivo; in short: as §2
Rattus norvegicus [18] = experiment: Inhibition of TNFalpha release in rat LPS-induced endotoxemia model dosed orally 1 hr prior to LPS challenge and measured 1.5 hrs post LPS challenge; assay type: functional; settings: po
In short: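 Rats given compound orally 1 h before LPS challenge to induce endotoxemia; plasma TNFα quantified 1.5 h after LPS, at peak TNF production.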

Cytochrome P450 2C19 = Cytochrome P450 2C19 (Homo sapiens, UniProt P33261); experiment: Inhibition of CYP2C19 at < 25 uM; assay type: ADME
Chain of Cytochrome P450 2C19 (P33261 whole entry): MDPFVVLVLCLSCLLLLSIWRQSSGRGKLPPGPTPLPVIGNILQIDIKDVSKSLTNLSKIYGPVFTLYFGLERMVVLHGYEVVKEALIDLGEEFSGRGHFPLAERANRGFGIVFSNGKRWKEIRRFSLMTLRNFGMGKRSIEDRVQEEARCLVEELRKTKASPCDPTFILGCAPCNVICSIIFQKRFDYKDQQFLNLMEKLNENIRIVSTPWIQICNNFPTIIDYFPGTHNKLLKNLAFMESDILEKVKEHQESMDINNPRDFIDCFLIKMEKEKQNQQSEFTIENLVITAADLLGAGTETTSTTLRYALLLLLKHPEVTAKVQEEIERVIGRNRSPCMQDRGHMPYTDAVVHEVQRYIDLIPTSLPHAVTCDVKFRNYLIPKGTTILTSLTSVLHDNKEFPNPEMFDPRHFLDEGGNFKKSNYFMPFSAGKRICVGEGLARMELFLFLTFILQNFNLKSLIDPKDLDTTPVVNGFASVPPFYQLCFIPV

[19] = AUC in Wistar rat at 1 mg/kg, iv; assay type: ADME, organism-based; set-up: dose 1 mg/kg, route intravenous; settings: plasma; in short: as §1
[20] = Stability in rat hepatic microsomes assessed as compound turnover at 5 uM incubated for 30 mins in presence of NADPH; assay type: ADME; settings: liver microsomes, read-out: Drug degradation; in short: as §3
[21] = Passive permeability from basolateral to apical side in human Caco2 cells at 12.5 uM; assay type: ADME, cell-based; settings: Caco-2, read-out: permeability
In short: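 Caco-2 monolayer, test compound 12.5 µM; passive apparent permeability measured in both AB and BA directions, reported in 10^-6 cm/s.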

Cytochrome P450 2D6 = Cytochrome P450 2D6 (Homo sapiens, UniProt P10635); experiment: Inhibition of CYP2D6 at < 25 uM; assay type: ADME
Chain of Cytochrome P450 2D6 (P10635 whole entry): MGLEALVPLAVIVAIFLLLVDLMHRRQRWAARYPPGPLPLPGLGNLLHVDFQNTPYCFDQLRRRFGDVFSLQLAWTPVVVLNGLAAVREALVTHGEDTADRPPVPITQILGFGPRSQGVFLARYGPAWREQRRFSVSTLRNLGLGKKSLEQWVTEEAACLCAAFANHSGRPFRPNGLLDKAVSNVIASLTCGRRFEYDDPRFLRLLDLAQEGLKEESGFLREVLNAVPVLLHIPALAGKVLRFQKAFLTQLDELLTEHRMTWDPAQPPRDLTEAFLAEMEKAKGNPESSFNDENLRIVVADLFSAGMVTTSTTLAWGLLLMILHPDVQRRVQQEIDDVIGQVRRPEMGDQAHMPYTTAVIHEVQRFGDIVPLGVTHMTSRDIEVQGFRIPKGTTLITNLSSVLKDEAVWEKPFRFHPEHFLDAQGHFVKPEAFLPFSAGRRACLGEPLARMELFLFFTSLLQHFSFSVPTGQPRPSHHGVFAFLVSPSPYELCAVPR

[22] = Oral bioavailability in Wistar rat at 10 mg/kg; assay type: ADME, organism-based; settings: in vivo; in short: as §1
CHO [23] = experiment: Toxicity against CHO cells; assay type: cell-based, Cricetulus griseus; settings: chinese hamster
[24] = Clearance in Wistar rat at 1 mg/kg, iv; assay type: ADME, organism-based; set-up: dose 1 mg/kg, route intravenous; settings: in vivo; in short: as §1
[25] = target: Proto-oncogene tyrosine-protein kinase receptor Ret (Homo sapiens, UniProt P07949); experiment: Inhibition of RET at 10 uM
Chain of Proto-oncogene tyrosine-protein kinase receptor Ret (P07949 whole entry): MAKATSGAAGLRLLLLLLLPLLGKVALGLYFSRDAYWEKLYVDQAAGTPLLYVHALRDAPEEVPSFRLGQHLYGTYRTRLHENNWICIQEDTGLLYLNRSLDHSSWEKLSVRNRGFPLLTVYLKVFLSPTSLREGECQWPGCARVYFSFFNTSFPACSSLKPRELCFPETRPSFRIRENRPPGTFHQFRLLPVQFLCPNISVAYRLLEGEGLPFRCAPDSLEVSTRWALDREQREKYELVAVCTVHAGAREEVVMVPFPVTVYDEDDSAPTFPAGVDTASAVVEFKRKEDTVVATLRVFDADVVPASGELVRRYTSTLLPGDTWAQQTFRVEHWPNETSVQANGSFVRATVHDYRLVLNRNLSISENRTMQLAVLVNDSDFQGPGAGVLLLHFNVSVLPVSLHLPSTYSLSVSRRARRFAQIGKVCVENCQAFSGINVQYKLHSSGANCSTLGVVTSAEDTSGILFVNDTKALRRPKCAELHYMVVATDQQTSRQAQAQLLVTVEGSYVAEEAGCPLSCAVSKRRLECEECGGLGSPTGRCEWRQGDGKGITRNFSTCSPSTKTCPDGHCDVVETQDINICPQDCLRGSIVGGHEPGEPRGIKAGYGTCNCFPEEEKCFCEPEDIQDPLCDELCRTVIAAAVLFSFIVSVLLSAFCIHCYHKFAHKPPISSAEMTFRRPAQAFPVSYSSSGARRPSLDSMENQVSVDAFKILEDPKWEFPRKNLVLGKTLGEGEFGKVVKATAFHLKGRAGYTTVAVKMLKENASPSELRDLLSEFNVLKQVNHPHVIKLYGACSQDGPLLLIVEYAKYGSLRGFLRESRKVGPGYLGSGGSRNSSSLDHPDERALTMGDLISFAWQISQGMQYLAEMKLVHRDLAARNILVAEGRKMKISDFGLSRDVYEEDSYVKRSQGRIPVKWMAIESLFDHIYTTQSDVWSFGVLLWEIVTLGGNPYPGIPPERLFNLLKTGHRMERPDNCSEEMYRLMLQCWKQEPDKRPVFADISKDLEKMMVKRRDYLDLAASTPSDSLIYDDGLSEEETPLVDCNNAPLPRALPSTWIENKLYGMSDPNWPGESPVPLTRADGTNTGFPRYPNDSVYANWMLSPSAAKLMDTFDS
In short: (§4)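 Upstate 55-kinase panel; single inhibitor concentration 10 µM, duplicate wells, ATP at the Km of each kinase.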

[26] = target: T2, RAF proto-oncogene serine/threonine-protein kinase; experiment: Inhibition of c-Raf at 10 uM; in short: as §4
CHO [27] = experiment: Cytotoxicity against CHO cells; assay type: cell-based; settings: Cricetulus griseus

COC(C)c1nnc2cc(-c3cc(C(=O)NC4CC4)cc(F)c3C)ccn12 (stereo not drawn)
IC50 (Blood): 257 nM

Cc1c(F)cc(C(=O)NC2CC2)cc1-c1ccn2c(C3(C)CC3)nnc2c1
IC50 (Blood): 117 nM

Cc1ccc(C(=O)NC2CC2)cc1-c1ccn2c(C3CC3)nnc2c1
IC50 (Blood): 25 nM

Cc1c(F)cc(C(=O)NC2CC2)cc1-c1c(F)cn2c(-c3ccncc3Cl)nnc2c1F
IC50 (Blood): > 5000 nM

Cc1ccc(C(=O)NC2CC2)cc1-c1ccc2c(N3CCCCC3)noc2c1
IC50 (Blood): 98 nM

Cc1c(F)cc(C(=O)NC2CC2)cc1-c1ccn2c(C3CCOCC3)nnc2c1
IC50 (Blood): 405 nM

Cc1ccc(C(=O)NC2CC2)cc1-c1ccn2c(C3CCC3)nnc2c1
IC50 (Blood): 670 nM

Cc1c(F)cc(C(=O)NC2CC2)cc1-c1ccn2c(C3CCC3)nnc2c1
IC50 (Blood): 550 nM

Cc1c(F)cc(C(=O)NC2CC2)cc1-c1ccn2c(C(N)=O)nnc2c1
IC50 (Blood): 1840 nM

COC(C)(C)c1nnc2cc(-c3cc(C(=O)NC4CC4)cc(F)c3C)ccn12
IC50 (Blood): 278 nM

Cc1c(F)cc(C(=O)NC2CC2)cc1-c1ccn2c(C(C)C)nnc2c1
IC50 (Blood): 115 nM

Cc1ccc(C(=O)NC2CC2)cc1-c1ccn2c(C3CCOCC3)nnc2c1
IC50 (Blood): 667 nM

Cc1c(F)cc(C(=O)NC2CC2)cc1-c1c(F)cn2c(C3CC3)nnc2c1F
IC50 (Blood): 1470 nM

Cc1c(F)cc(C(=O)NC2CC2)cc1-c1ccn2c(C(C)(C)N)nnc2c1
IC50 (Blood): 177 nM

Cc1c(F)cc(C(=O)NC2CC2)cc1-c1c(F)cn2c(C(C)(C)N(C)C)nnc2c1F
IC50 (Blood): 124 nM

Cc1c(F)cc(C(=O)NC2CC2)cc1-c1ccn2c(-c3ccncc3Cl)nnc2c1
IC50 (Blood): 84 nM

Cc1ccc(C(=O)NC2CC2)cc1-c1ccn2c(C(C)(C)C)nnc2c1
AUC [1]: 19400 ng·h/mL
Cmax [2]: 2600 ng/mL
bioavailability [3]: 75%
Vd [4]: 1.7 L/kg
Cmax [5]: 215 ng/mL
fraction unbound [6]: 0.39
half-life [7]: 3.4 h
inhibition (INH) (Cytochrome P450 3A4): Not Active
Activity (CHO [8]): 50%
inhibition (INH) (Cytochrome P450 1A2): Not Active
half-life [9]: 2.5 h
inhibition in vivo at 3 mg/kg (Rattus norvegicus [10]): 60%
inhibition (INH) (Cytochrome P450 2C9): Not Active
AUC [11]: 1690 ng·h/mL
AUC [12]: 1260 ng·h/mL
Papp A→B at 12.5 µM (in vitro): 15 ×10⁻⁶ cm/s
metabolised at 0.5 h, 5 µM [13]: < 5%
Vd [14]: 2 L/kg
fraction unbound [15]: 0.42
IC50 [16]: 3200 nM
clearance [17]: 9.9 mL/min/kg
ED50 (Rattus norvegicus [18]): 0.26 mg/kg
inhibition (INH) (Cytochrome P450 2C19): Not Active
IC50 (Blood): 30 nM
AUC [19]: 2120 ng·h/mL
metabolised at 0.5 h, 5 µM [20]: < 5%
Papp B→A at 12.5 µM [21]: 18 ×10⁻⁶ cm/s
inhibition (INH) (Cytochrome P450 2D6): Not Active
bioavailability [22]: 93%
Activity (CHO [23]): Non-toxic
clearance [24]: 7.8 mL/min/kg

Cc1ccc(C(=O)NC2CC2)cc1-c1ccn2c(-c3ccccc3Cl)nnc2c1
IC50 (Blood): 20 nM

CC(C)(C)c1nnc2ccc(Sc3ccc(F)cc3F)cn12
IC50 (Blood): 143 nM

Cc1c(F)cc(C(=O)NC2CC2)cc1-c1c(F)cn2c(C(C)C)nnc2c1F
IC50 (Blood): 467 nM

Cc1c(F)cc(C(=O)NC2CC2)cc1-c1ccn2c(C3CC3)nnc2c1
IC50 (Blood): 213 nM

Cc1ccc(C(=O)NC2CC2)cc1-c1ccn2c(C(C)C)nnc2c1
IC50 (Blood): 42 nM

COC(C)c1nnc2cc(-c3cc(C(=O)NC4CC4)ccc3C)ccn12 (stereo not drawn)
IC50 (Blood): 1060 nM

Cc1ccc(C(=O)NC2CC2)cc1-c1ccn2c(-c3ccncc3Cl)nnc2c1
IC50 (Blood): 305 nM

Cc1c(F)cc(C(=O)NC2CC2)cc1-c1ccn2c(C(C)(C)O)nnc2c1
IC50 (Blood): 105 nM

Cc1c(F)cc(C(=O)NC2CC2)cc1-c1ccn2c(C(C)(C)C)nnc2c1
AUC [1]: 17800 ng·h/mL
Cmax [2]: 2580 ng/mL
inhibition [25]: 66%
Vd [4]: 1.6 L/kg
fraction unbound [6]: 0.21
half-life [7]: 3.8 h
inhibition (INH) (Cytochrome P450 3A4): Not Active
inhibition (INH) (Cytochrome P450 1A2): Not Active
inhibition [26]: 66%
half-life [9]: 3.5 h
inhibition (INH) (Cytochrome P450 2C9): Not Active
AUC [11]: 2770 ng·h/mL
Papp A→B at 12.5 µM (in vitro): 27 ×10⁻⁶ cm/s
metabolised at 0.5 h, 5 µM [13]: < 5%
Vd [14]: 1.3 L/kg
fraction unbound [15]: 0.16
clearance [17]: 6.2 mL/min/kg
inhibition (INH) (Cytochrome P450 2C19): Not Active
IC50 (Blood): 48 nM
AUC [19]: 2670 ng·h/mL
metabolised at 0.5 h, 5 µM [20]: < 5%
Papp B→A at 12.5 µM [21]: 23 ×10⁻⁶ cm/s
inhibition (INH) (Cytochrome P450 2D6): Not Active
bioavailability [22]: 66%
Activity (CHO [23]): Non-toxic
IC50 (CHO [27]): 107000 nM
clearance [24]: 6.5 mL/min/kg

Cc1ccc(C(=O)NC2CC2)cc1-c1c(F)cn2c(C(C)(C)C)nnc2c1F
IC50 (Blood): 516 nM

Cc1c(F)cc(C(=O)NC2CC2)cc1-c1ccn2c(C(C)(C)N(C)C)nnc2c1
IC50 (Blood): 84 nM

Cc1c(F)cc(C(=O)NC2CC2)cc1-c1ccn2c(C(C)(C)NS(C)(=O)=O)nnc2c1
IC50 (Blood): 1110 nM

Cc1c(F)cc(C(=O)NC2CC2)cc1-c1c(F)cn2c(C(C)(C)N)nnc2c1F
IC50 (Blood): 822 nM

Cc1ccc(C(=O)NC2CC2)cc1-c1ccn2c(C3(C)CC3)nnc2c1
IC50 (Blood): 232 nM

Cc1c(F)cc(C(=O)NC2CC2)cc1-c1ccn2c(-c3ccccc3Cl)nnc2c1
IC50 (Blood): 7.2 nM
